# PAFAH1B2 FP inh = inhibitors of human PAFAH1B2 | P68402 | recombinant PAFAH1B2, FP-rhodamine activity probe, fluorescence polarization | inhibition, % at 3.39 µM | 1.2% of 340,000 active;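 active = inhibition above the mean of all tested compounds plus 3 SD, cut at about 24% in these data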;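 also: 0% = enzyme with DMSO and 100% = wells lacking PAFAH1B2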
# Target sequence (P68402 whole entry, looked up): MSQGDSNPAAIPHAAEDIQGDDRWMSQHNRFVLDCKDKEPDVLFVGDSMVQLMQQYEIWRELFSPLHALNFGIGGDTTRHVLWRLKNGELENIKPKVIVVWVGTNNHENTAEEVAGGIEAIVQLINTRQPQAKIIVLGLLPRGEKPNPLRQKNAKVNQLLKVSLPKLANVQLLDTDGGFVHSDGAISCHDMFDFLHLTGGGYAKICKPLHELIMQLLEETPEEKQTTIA
# PAFAH1B3 FP inh = PAFAH1B3 (human) inhibition | recombinant PAFAH1B3, FP-rhodamine probe, fluorescence polarization | 0.28% of 340,000 active | Q15102 | AID 492972 | inhibition, % at 3.39 µM;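 active = inhibition above the screen-wide average of all tested compounds plus 3 SD, cut at about 25% in these data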;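 also: 0% = enzyme with DMSO only and 100% = wells lacking PAFAH1B3 protein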
# Target sequence (Q15102 whole entry, looked up): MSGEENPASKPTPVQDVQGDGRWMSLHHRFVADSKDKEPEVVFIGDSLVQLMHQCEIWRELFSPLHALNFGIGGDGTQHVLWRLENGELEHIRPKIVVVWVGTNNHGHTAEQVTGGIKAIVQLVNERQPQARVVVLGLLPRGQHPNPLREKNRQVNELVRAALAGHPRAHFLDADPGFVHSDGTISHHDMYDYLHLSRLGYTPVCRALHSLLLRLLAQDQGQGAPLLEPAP
# RBBP9 inh = inhibitors of human serine hydrolase RBBP9; recombinant RBBP9, FP-Rh probe fluorescence polarization; 0.2% of 220,000 active; inhibition, % at 7.94 µM; AID 1515; O75884;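 active = inhibition above the campaign mean of all tested compounds plus 3 SD, cut at about 14% in these data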;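 also: plate controls were DMSO wells with RBBP9 for no effect and wells lacking RBBP9 protein for full effect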
# Target sequence (O75884 whole entry, looked up): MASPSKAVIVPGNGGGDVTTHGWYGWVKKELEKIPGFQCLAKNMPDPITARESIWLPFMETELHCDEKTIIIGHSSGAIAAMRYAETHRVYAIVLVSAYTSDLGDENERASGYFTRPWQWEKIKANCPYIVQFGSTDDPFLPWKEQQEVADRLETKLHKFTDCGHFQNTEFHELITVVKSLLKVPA
#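 System: RBBP9 protein | Quantity: 2.5 µM RBBP9 dispensing solution, before mixing | Reagent: FP-Rh probe, 375 nM dispensing solution | Timing: Enzyme-compound preincubation 30 min, then probe labeling 45 min, 25 °C | Measured by: Fluorescence polarization | Read-out: % inhibition | Replication: One well per compound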
# pPAFAH FP inh = pPAFAH (human) enzyme inhibition | Q13093 | recombinant pPAFAH, FP-rhodamine probe fluorescence polarization | inhibition, % at 3.39 µM | 1.5% of 330,000 active | AID 463082;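 active = inhibition above the mean inhibition across the screen plus 3 SD, cut at about 25% in these data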;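 also: inhibitors block binding of the rhodamine activity-based probe so polarization drops; 0% = enzyme with DMSO and 100% = wells lacking pPAFAH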
# PAFAH2 inh = PAFAH2 (human) inhibition | recombinant PAFAH2, FP-rhodamine activity probe, fluorescence polarization | inhibition, % at 3.39 µM | 0.99% of 340,000 active;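 active = inhibition above the mean over all tested compounds plus 3 SD, cut at about 30% in these data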;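 also: inhibitors block probe labeling of enzyme so polarization drops; 0% = enzyme with DMSO and 100% = wells lacking PAFAH2 protein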
# RBBP9 inh conf = human RBBP9 inhibition, confirmation; shares compounds with RBBP9 inh; recombinant RBBP9, FP-Rh probe fluorescence polarization; inhibition, % at 7.94 µM; 36% of 410 active; AID 1537;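 active = inhibition above the hit cutoff derived for the primary screen, cut at about 15% in these data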;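 also: 0% = RBBP9 with DMSO and 100% = wells lacking RBBP9 protein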
# * hit, by the source's call; / = not tested or not shown; + = active, no number. Most compounds without a hit are left out; they make up all but 2.7% or so of the library.
SMILES,PAFAH1B2 FP inh,PAFAH1B3 FP inh,RBBP9 inh,pPAFAH FP inh,PAFAH2 inh,RBBP9 inh conf
Cc1ccc(CNC(=O)C2CCCN(S(=O)(=O)N3CC(C)CC(C)C3)C2)cc1 (stereo not given),-2.5,0.1,/,3.9,4.4,/
CCCCSc1cnn(-c2ccccc2)c(=O)c1SCCCC,4.5,-0.4,15.6*,4.4,-1.1,-2.8
O=c1ccc2[n+]([O-])c3ccc(O)cc3oc-2c1,136.3*,149.5*,+,/,154.8*,-297.6
COc1cc(-n2nnnc2SCC(=O)N2CCN(c3ccc(F)cc3)CC2)c(OC)cc1Cl,7.7,3.9,15.7*,/,-0.5,4.6
Cc1cc(-c2onc(C)c2C(N)=O)no1,-0.1,-2.1,14.4*,-1.4,4.4,6.2
CCOc1ccc([C@@H]2CC=C(C(=O)O)[C@H](c3ccc(F)cc3)N2S(=O)(=O)c2ccc(C)cc2)cc1,19.0,6.8,/,3.7,-2.0,/
CC1CCCC(NC(=O)COC(=O)Cc2c[nH]c3ccccc23)C1C (stereo not given),7.8,3.6,-5.0,15.4,15.3,/
Cc1cc(C)n(-c2ccc([N+](=O)[O-])cc2-c2nn[nH]n2)n1,9.2,1.0,-5.8,1.4,-0.3,/
Cc1cc(C(=O)NN=C2C3CC4CC(C3)CC2C4)c2ccccc2n1,1.2,4.6,14.8*,11.2,-5.1,6.7
CCc1cc(/C(Cc2ccc3ccccc3n2)=N\O)c(O)cc1O,23.9,40.9*,46.3*,20.2,17.3,50.3*
COc1ccc(NC(=O)C2CSC3c4ccccc4C(=O)N23)cc1 (stereo not given),-0.8,0.0,14.4*,-0.7,0.5,2.5
O=c1c2cc(N3CCOCC3)ccc2[nH]c(=S)n1Cc1ccccn1,1.9,3.0,14.9*,6.2,1.4,10.6
O=C(Cn1nnc2ccccc2c1=O)N1CCCc2ccccc21,4.8,2.2,15.8*,-0.6,2.5,-0.7
COc1ccc(C(=O)N(CC(=O)NC(C)(C)C)c2ccc3c(c2)OCCO3)cc1OC,3.9,3.9,14.6*,-1.9,-7.4,6.4
CCOc1ccc(S(=O)(=O)Nc2ccc(S(=O)(=O)N3CCCCC3)cc2)cc1,9.2,5.2,15.0*,1.6,4.3,0.3
C/C=C\C=C\C(=O)Nc1cccc(C2=NOC3(C2)C[C@@H](C(N)=O)N(C(=O)C(c2ccccc2)c2ccccc2)C3)c1 (stereo not given in full),-4.6,-14.7,/,-15.7,-18.7,/
N/C(=N\OC(=O)CCCN1C(=O)c2ccccc2C1=O)c1ccc(Br)cc1,16.1,9.8,-0.2,3.5,2.9,/
O=C(COC(=O)c1ccc(O)cc1O)Nc1ccc2ccccc2c1,0.8,1.2,/,1.6,3.9,/
Cc1nc2ccccc2nc1SCC(=O)c1ccccc1,7.0,2.5,-8.6,-3.5,-0.2,/
Cc1onc(-c2ccccc2)c1C(=O)NC(=S)Nc1sc2c(c1C#N)CCCC2,9.1,1.8,-3.0,0.6,10.5,/
CN=c1scc(-c2ccccc2F)n1/N=C/c1ccc(O)c(O)c1O,-5.4,6.8,32.7*,/,3.1,59.5*
CCNC(=O)/C(=C\C=C\c1ccccc1)NC(=O)c1ccc(Br)o1,3.2,4.9,-6.5,-7.2,2.6,/
O=C(COC(=O)Cc1ccsc1)NCc1ccc(Cl)cc1,8.1,7.0,-2.7,17.4,4.0,/
CCOc1cc(C(=O)NC(C)C2CCCO2)cc(OCC)c1OCC (stereo not given),4.3,4.5,15.8*,-0.4,4.7,10.7
CN(CC(=O)NCCC1=CCCCC1)S(=O)(=O)c1ccc2c(c1)CCC(=O)N2,4.0,0.4,1.3,0.1,4.8,/
SMILES,PAFAH1B2 FP inh,PAFAH1B3 FP inh,RBBP9 inh,pPAFAH FP inh,PAFAH2 inh,RBBP9 inh conf
Cc1ccc2cc(CCNC(=O)c3cccs3)c(=O)[nH]c2c1,-2.2,0.1,15.9*,3.0,-1.8,11.0
Cc1ccc(CNC(=S)Nc2cc(C)ccc2OC(F)F)cc1,12.2,-1.2,3.9,4.9,2.7,/
Cc1cc2nsnc2c(S(=O)(=O)N2CCN(C)CC2)c1C,6.3,-3.3,/,-5.0,1.2,/
CC(=O)c1ccc(OC(=O)C2CC(=O)N(c3cccc(C)c3)C2)cc1 (stereo not given),-3.9,2.8,16.2*,1.5,-0.4,4.5
O=c1c2ccccc2sn1-c1ccccc1,-1.7,3.8,51.1*,1.8,16.4,49.8*
CN(C)c1ccc(NC(=O)Nc2csc3ccccc23)cc1,/,/,19.5*,15.2,/,58.2*
Cc1[nH]c2ccccc2c1/C=N/NC(=O)c1cc(-c2ccccc2)n[nH]1,/,/,19.3*,25.3*,/,25.2*
CC(NC(=O)NC12CC3CC(CC(C3)C1)C2)C1CCCO1 (stereo not given),3.0,7.6,-0.2,4.6,12.9,/
CC(=O)Nc1c(F)cc(Br)cc1F,4.4,6.5,16.4*,5.2,2.4,9.1
O=C(COC(=O)c1ccc(Br)o1)NC1CCCCC1,0.2,2.7,1.9,8.3,16.5,/
Cc1cccc(C)c1NC(=O)COC(=O)Cc1ccsc1,3.4,-1.6,1.5,23.2,-6.8,/
COc1ccc(O)c(/C=N/n2c(-c3ccco3)csc2=Nc2cccnc2)c1,0.7,5.6,-5.3,3.8,3.7,/
O=C(Nc1cccnc1)c1ccc(C(=O)Nc2cccnc2)cc1,-1.2,1.9,-6.8,0.5,-7.4,/
COc1cccc(NC(=O)Cn2c(=O)n(-c3ccccc3)c(=O)c3oc4ccccc4c32)c1,-2.8,-9.7,16.0*,11.2,-1.6,-2.5
COC(=O)C1C(=O)OC(C)(C)C1C(C)C(=O)c1ccccc1 (stereo not given),2.4,5.5,14.5*,3.2,-1.3,7.2
CCCCCCCC1CC(CSC(=N)N)OC1=O (stereo not given),1.2,-1.6,23.4*,1.9,4.6,5.8
CCOc1ccc(N=Nc2ccc(O)c3ncccc23)cc1,2.6,8.9,/,/,-5.5,/
Cc1ccccc1-n1sc2cc(F)ccc2c1=O,2.7,1.7,62.8*,6.2,5.0,72.2*
CCOC(=O)C(C)(C)Sc1ncnc2nc[nH]c12,0.8,-1.2,15.9*,-1.1,-5.2,7.6
C/C=C/CSc1nc2c(c(=O)[nH]c(=O)n2C)n1C(C)C,3.2,-0.4,14.7*,1.0,0.3,3.6
CC(C)NC(=S)NC(=O)/C=C/c1cccc2ccccc12,-0.1,1.4,-11.2,-3.3,-0.9,/
CCN1CCc2c(sc(N)c2C#N)C1,-3.7,-6.7,2.9,4.7,10.7,/
CN=c1scc(-c2ccco2)n1/N=C/c1ccc(O)c(O)c1,-2.8,9.8,25.9*,/,8.7,5.6
CCN(CC)S(=O)(=O)c1cccc(C(=O)N/N=C/c2ccc(O)c(O)c2O)c1,14.0,16.6,17.8*,30.1*,7.7,66.0*
O=C(NCc1nc(-c2ccc(C(F)(F)F)cc2)no1)Nc1ccc(OC(F)(F)F)cc1,/,/,-3.4,-37.5,/,/
Cc1ccc(S(=O)(=O)NCCC(=O)N2CCN(Cc3ccccc3)CC2)cc1,-1.8,4.3,29.1*,5.9,-1.8,6.1
CCc1ccccc1N(C)S(=O)(=O)c1ccc(-c2cc(C)no2)s1,3.6,4.6,/,0.9,3.5,/
COc1ccccc1N1CCN(CC(=O)c2c(C)[nH]c3cc(C)ccc23)CC1,0.5,-1.4,4.1,-0.5,1.8,/
C=CCSc1cc(C)nc2c(-c3ccccc3)c(C)nn12,1.9,2.3,-2.2,2.3,4.3,/
